UCH37 inh: human UCH37 deubiquitinating enzyme inhibition; hit rate 0.33% among 330,000; Q9Y5K5; inhibition, % (concentration not given with the values); purified proteasome/UCH37, Ub-AMC cleavage fluorescence;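 active means mean inhibition over replicate wells above about 20%, limit read from the data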;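 further: 0% = compound-free wells with enzyme and 100% = wells lacking proteasome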
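Signal – fluorescence, ex 355 nm, em 460 nm · System – Proteasome-bound UCH37 · Input – 0.15 nM proteasome as dispensed · Timing – 30 min preincubation with enzyme, 25 min cleavage at room temperature · Read-out basis – percent inhibition of cleavage signal versus uninhibited and no-proteasome wells · Medium – Tris-HCl pH 7.4 with ATP-MgCl2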
SIRT5 inh: blocks human SIRT5 desuccinylation of peptide; hit rate 1.1% among 330,000; Purified SirT5, succinyl-peptide AMC, trypsin-coupled fluorescence; inhibition, % at 15 µM; in the data active means inhibition above about 15%
Target sequence (Q9NXA8 whole entry, looked up): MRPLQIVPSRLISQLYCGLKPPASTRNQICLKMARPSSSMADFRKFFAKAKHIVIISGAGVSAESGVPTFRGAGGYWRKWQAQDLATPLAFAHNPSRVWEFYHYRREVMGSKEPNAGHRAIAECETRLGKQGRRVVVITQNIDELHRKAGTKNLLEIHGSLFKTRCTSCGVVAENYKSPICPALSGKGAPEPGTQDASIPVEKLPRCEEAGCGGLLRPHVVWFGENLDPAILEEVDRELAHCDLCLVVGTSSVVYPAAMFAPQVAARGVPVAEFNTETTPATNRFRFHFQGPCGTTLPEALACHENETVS
Casp6 inh: inhibitors of human caspase-6; hit rate 0.53% among 350,000; purified caspase-6, Z-VEID-R110 cleavage fluorescence; P55212; inhibition, % at 12.5 µM;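 active means mean inhibition across replicates at least about 35%, with every replicate also reaching that limit, limit read from the data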;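 further: 0% = median of neutral control wells and 100% = no fluorescence left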
FGF22 binding: FGF22 (human) thermal shift binding. hit rate 1.5% among 340,000. Q9HCT0. activity (Tm shift, normalised), % at 9.99 µM. recombinant FGF22 thermal shift, SYPRO orange fluorescence; percent of sucrose octasulfate shift, DMSO zero. AID 651658;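 active means mean Tm shift, scaled 0 neutral to 100 positive control, at about 1.3% or above, every replicate too, limit read from the data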
Target sequence (Q9HCT0 whole entry, looked up): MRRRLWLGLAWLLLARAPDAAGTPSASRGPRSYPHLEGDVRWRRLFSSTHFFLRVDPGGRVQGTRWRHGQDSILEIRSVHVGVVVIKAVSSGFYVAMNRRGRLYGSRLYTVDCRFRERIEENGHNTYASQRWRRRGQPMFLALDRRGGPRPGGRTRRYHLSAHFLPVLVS
NSD2 HMT inh: inhibitors of human histone methyltransferase NSD2 | O96028 | NSD2 peptide methylation, AlphaScreen, 120 min | inhibition, % at 12.5 µM | hit rate 0.54% among 310,000; in the data active means inhibition above about 50%
* hit, by the source's call; · = no result given; + = active, no number; ! = not active in a repeat. In the library only some 2.6% were active in any assay of this set; here they are far more common.

SMILES | UCH37 inh | SIRT5 inh | Casp6 inh | FGF22 binding | NSD2 HMT inh
CC(=NO)C(C)Oc1ccc(Cl)cc1 (configuration not stated) | 0.9 | · | · | · | ·
CC(=NNC(=O)c1ccc(CSc2nncn2C)cc1)c1cccs1 | 6.5 | · | · | · | ·
O=Cc1cc(N=Nc2ccccc2Cl)ccc1O | 12.9 | -1.4 | -7.9 | 0.1 | ·
COc1ccc(NC(=O)Nc2ccc3c(c2)CC(=O)N([C@@H](C)CO)C[C@H](C)[C@@H](CN(C)Cc2ccc(Oc4ccccc4)cc2)O3)cc1 | · | 22.8* | 0.2 | -0.2 | ·
C[C@@H]1CN(S(=O)(=O)C(C)(C)C)[C@@H](CCO)/C1=C\c1ccccc1 | 3.8 | 15.0 | 0.2 | -0.3 | ·
C[C@@H]1CN([C@H](C)CO)C(=O)c2cc(C#CC3CCCCC3)cnc2O[C@@H]1CN(C)C(=O)Cc1ccccn1 | · | -2.1 | -2.1 | -0.1 | ·
O=C(Cn1sc2ccccc2c1=O)Nc1ccc(F)cc1 | · | -3.0 | -1.8 | 43.1* | ·
C[C@@H]1CN([C@H](C)CO)C(=O)c2cc(NC(=O)Nc3cccc4ccccc34)ccc2O[C@H]1CN(C)S(=O)(=O)c1ccccc1 | · | 7.7 | 1.4 | -0.1 | ·
COc1ccc(NC(=O)c2ccc(Oc3ncccn3)cc2)cc1 | 0.8 | -0.2 | -2.3 | 43.8* | -3.0
CO[C@@H]1CN(C)C(=O)c2ccc(NC(=O)c3ccccc3F)cc2OC[C@@H](C)N(CC2CC2)C[C@@H]1C | · | -4.2 | -3.5 | -0.3 | ·
COc1ccccc1NS(=O)(=O)c1cc(NC(=O)c2sc3cc(Cl)ccc3c2Cl)ccc1C | 3.1 | -2.0 | -3.0 | 43.7* | -3.6
O=S1(=O)CC(N2CCCCC2)CN1Cc1ccccc1 (configuration not stated) | · | -0.7 | -8.2 | -0.2 | ·
C/C(=N\NC(=O)COc1ccc(C)cc1Br)c1cc([N+](=O)[O-])cs1 | · | · | 2.4 | 43.5* | 0.0
CCNC(=S)Nc1ccc(C)c(S(=O)(=O)Nc2ccccc2OC)c1 | 3.3 | 1.0 | 4.3 | -0.1 | ·
C[C@@H]1CN([C@@H](C)CO)C(=O)c2cccc(NC(=O)C3CC3)c2O[C@H]1CN(C)Cc1ccc(-c2ccccc2)cc1 | · | -2.2 | -1.6 | -0.1 | ·
C[C@H](CO)N1C[C@H](C)[C@H](CN(C)S(=O)(=O)c2ccc(F)cc2)Oc2c(NC(=O)c3nc4ccccc4s3)cccc2C1=O | · | 24.3* | 0.7 | -0.1 | ·
N#C/C(=C\c1cccs1)c1nc2ccccc2[nH]1 | -15.2 | · | · | · | ·
C=CCNC(=O)COC(=O)c1ccc(Sc2nncn2C)c([N+](=O)[O-])c1 | -0.2 | -2.5 | -2.1 | 43.8* | 1.5
O=C(C[C@@H]1CC[C@@H]2[C@H](COC[C@@H](O)CN2Cc2ccccc2F)O1)N[C@H]1CCN(Cc2ccccc2)C1 | · | 8.9 | 2.0 | 0.0 | ·
C[C@@H]1CN([C@@H](C)CO)S(=O)(=O)c2ccc(C3=CCCCC3)cc2O[C@@H]1CN(C)S(=O)(=O)c1ccc(F)cc1 | · | 22.3* | 1.3 | 0.6 | ·
C[C@H]1CN([C@@H](C)CO)C(=O)c2cccc(NC(=O)c3ccncc3)c2O[C@H]1CN(C)S(=O)(=O)c1ccc(Cl)cc1 | · | 4.7 | 2.9 | -0.2 | ·
COc1ccc(S(=O)(=O)N2CCN(CC(=O)c3ccc(O)c(O)c3)CC2)cc1 | 2.8 | 4.4 | · | 0.0 | +
C[C@@H]1CCCCO[C@H](CN(C)S(=O)(=O)c2ccccc2)[C@H](C)CN([C@H](C)CO)C(=O)c2cc(NS(=O)(=O)c3cn(C)cn3)ccc2O1 | · | -0.4 | 2.0 | -0.6 | ·
C[C@@H]1CN([C@H](C)CO)C(=O)c2cc(NS(=O)(=O)c3ccc(F)cc3)ccc2O[C@@H](C)CCCCO[C@H]1CN(C)C(=O)C1CCCCC1 | · | 9.7 | -2.1 | -0.5 | ·
CCN1CCS/C1=C\C=C\C1=[N+](CC)CCS1 | 16.5 | 18.4* | -12.4 | 0.5 | 11.0
SMILES | UCH37 inh | SIRT5 inh | Casp6 inh | FGF22 binding | NSD2 HMT inh
Cc1cc(=O)n2c3c(c4c(cc13)c(CN(C)C)cc(=O)n4C)OC2 | · | 1.7 | 98.9* | -0.7 | ·
COc1ccc(-c2ccc3c(c2)[C@H]2[C@H](CCN2C(=O)NC2CCCC2)[C@H](CO)N3C)cc1 | · | -7.2 | -0.4 | · | ·
CCOC(=O)C1=C(c2ccccc2)N=c2sc(=Cc3cc(OC)c(OC)c(OC)c3)c(=O)n2C1c1cccs1 (configuration not stated) | 2.1 | 16.1* | 0.4 | -0.2 | ·
Cc1cccc(N2CCN(C(=O)CCS(=O)(=O)c3ccc(Br)cc3)CC2C)c1 (configuration not stated) | 4.2 | -1.7 | 66.9* | -0.2 | 1.3
COc1ccc(NC(=O)N(C)C[C@@H]2Oc3ccc(NC(=O)C4CC4)cc3CC(=O)N([C@H](C)CO)C[C@@H]2C)cc1 | · | 3.1 | 1.3 | -0.2 | ·
O=C(NC1CCCCC1)C(=O)N(Cc1cccnc1)C(C(=O)NCc1ccco1)c1ccccc1 (configuration not stated) | -0.1 | · | · | · | 29.6
c1nc(N2CCOCC2)c2c3c(sc2n1)CCCC3 | -11.1 | 35.8* | -0.5 | · | 1.3
O=C1CNC(=O)/C(=C/c2cccs2)N1 | 8.1 | 0.3 | -0.4 | 43.4* | 0.1
O=C(O)C1C(c2ccccc2)=C1c1ccc(Br)cc1 (configuration not stated) | · | · | 1.3 | 43.1* | 0.4
CCc1ccccc1NC(=S)NC1CC2CCC(C1)N2Cc1ccc(F)cc1 (configuration not stated) | -1.1 | 2.0 | 1.5 | 1.5* | -1.3
CCC(=O)Nc1c(C(=O)Nc2ccc3c(c2)OCCO3)oc2ccccc12 | -1.0 | 1.0 | 4.6 | 0.0 | -2.6
COc1ccc(C(CC(=O)O)n2cnnn2)cc1 (configuration not stated) | 2.7 | -3.3 | -0.7 | 42.5 | -0.2
CCSc1nnc(NC(=O)Cc2ccc(OC)cc2)s1 | 0.9 | 19.8* | -2.0 | · | -3.2
NNC(=O)Cn1c2ccccc2c2ccccc21 | 3.6 | -3.0 | -4.4 | -0.1 | 0.7
CC(C)NC(=O)COC(=O)c1ccccc1C(=O)c1ccccc1 | 2.0 | -11.8 | -4.3 | 44.1* | 2.8
COc1ccccc1C(=O)Nc1ccc(-c2nnn(CC(=O)N3CCOCC3)n2)cc1 | 4.8 | -4.8 | -3.6 | 43.8* | -0.2
Cc1[nH]c2ccccc2c1C=NNc1nc(Nc2ccc(F)cc2)nc(N2CCOCC2)n1 | 3.2 | · | · | · | ·
C[C@@H]1CCCCO[C@H](CN(C)S(=O)(=O)c2ccc(Cl)cc2)[C@@H](C)CN([C@H](C)CO)C(=O)c2cc(NS(=O)(=O)c3ccc(Cl)cc3)ccc2O1 | · | · | · | -0.2 | ·
CN(/N=C/C=C/c1ccccc1)c1cc(=O)n(C)c(=O)[nH]1 | · | · | 3.3 | -0.1 | 0.5
CCCNC(=O)C[C@H]1CC[C@H]2[C@@H](COC[C@H](O)CN2C(=O)C2CCOCC2)O1 | · | -0.5 | -0.7 | 0.0 | ·
C[C@@H]1CCCCO[C@H](CN(C)Cc2ccc(C(=O)O)cc2)[C@H](C)CN([C@@H](C)CO)C(=O)c2cc(NC(=O)c3ccncc3)ccc2O1 | · | 0.4 | 1.3 | 0.0 | ·
O=C(O)C1=C[C@H](c2coc3ccccc3c2=O)C[C@H](OCCCCO)O1 | 4.9 | 16.1*! | -4.5 | 0.1 | ·
COC(=O)CSc1nnc(-c2ccc3c(c2)OCO3)n1C | 3.3 | · | · | · | -2.4
CCc1cc2c(SCC#N)ncnc2s1 | · | -0.5 | 0.9 | 43.0* | 0.4

Bioassay records: PubChem BioAssay, several laboratories
